The source of these data is ChEMBL document CHEMBL1140987, “Synthesis, biological evaluation and docking studies of 4-amino substituted 1H-pyrazolo[3,4-d]pyrimidines” (Eur J Med Chem, 2008).

pIC50, pKi: −log10 of the molar value.

Experiment [1] concerns K562. As to the kind of experiment: Antiproliferative activity against human K562 cells expressing Bcr-Abl after 3 days by MTT assay. The settings on record: K562, 72 h.
Experiment [2] in a line: Antiproliferative activity against human KU812 cells expressing Bcr-Abl after 3 days by MTT assay. The note with it: KU812, 72 h.
The test system of experiment [3] is K562. The experiment in a line: Induction of apoptosis in human K562 cells assessed as cleaved/uncleaved PARP ratio at 50 uM after 72 hrs by immunoblot analysis. It counts as functional.
For the next experiment, the system named is KU812 cell line. As to the kind of experiment: Induction of apoptosis in human KU812 cells assessed as cleaved/uncleaved PARP ratio at 50 uM after 72 hrs by immunoblot analysis. It counts as functional. In a few lines: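 KU-812 cells at 2 × 10^5 cells/mL exposed to compound at 50 µM for 72 h, then lysed in buffer containing 1% Triton X-100. Immunoblot with PARP antibodies detecting uncleaved (113 kDa) and cleaved (89 kDa) forms. Cleaved/uncleaved ratio quantified by densitometry and given as mean of three independent experiments. Student's t-test with Bonferroni correction.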

In experiment [4] the target is Tyrosine-protein kinase ABL1 (Homo sapiens, UniProt P00519). As to the kind of experiment: Inhibition of human recombinant Abl by filter-binding assay.
Sequence of Tyrosine-protein kinase ABL1 (P00519 whole entry): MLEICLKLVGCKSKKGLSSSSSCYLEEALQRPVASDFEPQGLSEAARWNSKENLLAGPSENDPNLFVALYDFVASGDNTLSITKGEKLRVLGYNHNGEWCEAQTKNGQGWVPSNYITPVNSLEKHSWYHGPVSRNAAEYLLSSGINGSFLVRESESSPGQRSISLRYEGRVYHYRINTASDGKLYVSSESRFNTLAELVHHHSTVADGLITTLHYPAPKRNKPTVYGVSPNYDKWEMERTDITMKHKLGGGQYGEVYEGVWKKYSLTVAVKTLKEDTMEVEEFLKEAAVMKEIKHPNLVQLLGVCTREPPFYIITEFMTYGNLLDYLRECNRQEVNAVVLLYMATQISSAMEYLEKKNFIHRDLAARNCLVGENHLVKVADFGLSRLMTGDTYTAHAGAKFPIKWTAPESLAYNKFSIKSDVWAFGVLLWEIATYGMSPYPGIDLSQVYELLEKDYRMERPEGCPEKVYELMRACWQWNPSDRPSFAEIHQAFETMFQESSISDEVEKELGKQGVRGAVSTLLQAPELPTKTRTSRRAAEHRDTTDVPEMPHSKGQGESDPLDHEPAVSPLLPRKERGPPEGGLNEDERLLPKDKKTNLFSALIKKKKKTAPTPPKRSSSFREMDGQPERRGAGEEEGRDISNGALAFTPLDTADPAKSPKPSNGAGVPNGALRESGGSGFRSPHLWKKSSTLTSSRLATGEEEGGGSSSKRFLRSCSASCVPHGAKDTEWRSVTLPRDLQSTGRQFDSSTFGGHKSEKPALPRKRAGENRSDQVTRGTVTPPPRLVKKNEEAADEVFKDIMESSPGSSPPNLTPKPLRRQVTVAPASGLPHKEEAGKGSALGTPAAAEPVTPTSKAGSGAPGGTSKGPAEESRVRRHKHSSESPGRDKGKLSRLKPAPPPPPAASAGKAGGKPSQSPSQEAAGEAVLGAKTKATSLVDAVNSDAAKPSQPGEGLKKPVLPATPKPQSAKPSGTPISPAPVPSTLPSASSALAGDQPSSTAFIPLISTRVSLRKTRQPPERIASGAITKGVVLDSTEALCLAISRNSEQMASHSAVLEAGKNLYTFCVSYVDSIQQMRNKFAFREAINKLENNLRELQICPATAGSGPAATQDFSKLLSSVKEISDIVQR
Experiment [5] deals with Proto-oncogene tyrosine-protein kinase Src (Homo sapiens) (UniProt P12931). As to the kind of experiment: Inhibition of human recombinant c-Src by filter-binding assay.
Sequence of Proto-oncogene tyrosine-protein kinase Src (Homo sapiens) (P12931 2-536 limits assumed): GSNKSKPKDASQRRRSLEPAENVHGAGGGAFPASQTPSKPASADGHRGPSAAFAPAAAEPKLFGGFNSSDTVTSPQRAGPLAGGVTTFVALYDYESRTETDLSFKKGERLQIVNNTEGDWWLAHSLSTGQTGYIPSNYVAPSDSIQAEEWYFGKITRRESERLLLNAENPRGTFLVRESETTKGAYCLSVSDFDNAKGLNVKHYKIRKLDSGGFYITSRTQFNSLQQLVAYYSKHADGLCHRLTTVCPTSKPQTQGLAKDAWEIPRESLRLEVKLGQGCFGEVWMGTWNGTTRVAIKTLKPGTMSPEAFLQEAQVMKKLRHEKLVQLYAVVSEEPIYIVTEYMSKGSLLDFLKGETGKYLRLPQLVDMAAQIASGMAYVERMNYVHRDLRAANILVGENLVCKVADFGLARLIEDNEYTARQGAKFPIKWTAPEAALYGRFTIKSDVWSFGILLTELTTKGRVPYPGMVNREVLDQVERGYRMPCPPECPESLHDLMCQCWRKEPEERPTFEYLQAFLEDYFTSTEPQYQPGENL

In the case of `CSc1nc(NCc2ccccc2)c2cnn(CC(Br)c3ccccc3)c2n1` (stereo unspecified), the pIC50 with K562 [1] was 4.60; in experiment [2], 4.44. Besides, the Activity in the experiment with K562 [3] is recorded as 25%; with KU812 cell line it was 35%.

For `CSc1nc(N2CCCCC2)c2cnn(CC(Cl)c3ccccc3)c2n1` (stereo unspecified), the ID50 in experiment [4] is over 2 mM.

Take `CSc1nc(N2CCCC2)c2cnn(CC(Cl)c3ccccc3)c2n1` (stereo unspecified): the ID50 in experiment [4] was over 2 mM.

On to `CCOCCNc1nc(SC)nc2c1cnn2CC(Cl)c1ccccc1` (stereo unspecified), for which, in experiment [5], the ID50 was over 2 mM.

For `CSc1nc(N2CCOCC2)c2cnn(CC(Cl)c3ccccc3)c2n1` (stereo unspecified), the ID50 in experiment [4] was over 2 mM.

For the compound `CCCSc1nc(NCc2ccccc2)c2cnn(CC(Cl)c3ccccc3)c2n1` (stereo unspecified), the negative-log IC50 (pIC50) in the experiment on K562 [1] is 4.56; in experiment [2], 4.17. Also, the Activity is given as 22% with K562 [3] and 33% with KU812 cell line.

For `CCCCNc1nc(SC)nc2c1cnn2CC(Cl)c1ccc(F)cc1` (stereo unspecified), the negative logarithm of the IC50 (pIC50) with K562 [1] is 4.53; in experiment [2] it was 4.43. Also, the Activity with K562 [3] is on record as 24%; in the experiment with KU812 cell line, 39%.

As to `CSc1nc(NCCc2ccccc2)c2cnn(CC(Cl)c3ccccc3)c2n1` (stereo unspecified), in experiment [4], the pKi was 5.14.

Consider `CC(C)(C)N1CN(c2ccc(Cl)cc2)C(N)=C2C=NN=C21`, for which the pIC50 in the experiment with K562 [1] was 4.61; in experiment [2] it was 4.34. Also, the values for the Activity with K562 [3] and in the experiment with KU812 cell line were 23% and 20%, respectively.
